# Measured values: ChEMBL document CHEMBL5365428, “Alkyne as a Latent Warhead to Covalently Target SARS-CoV-2 Main Protease” (J Med Chem, 2023)
# Activity calls are given as the source filed them. The rule behind the calls is not given here. Residues, ends and D or L forms follow the SMILES beside them. *: point of attachment. Cbz = O=C(OCc1ccccc1)*
# Key:
# [1] = molecular target: Replicase polyprotein 1ab (Severe acute respiratory syndrome coronavirus 2) (UniProt P0DTD1); experiment: Binding affinity to recombinant hexa-His tagged SARS-COV2 main protease expressed in Escherichia coli at 300 nM by in-gel fluorescence analysis
# Summary of the method: (§1)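 E. coli-expressed Mpro was incubated with Alk-4d or Alk-4i at 30 °C for 1 h. Click chemistry followed at room temperature for 1 h in the dark, with final 25 μM TAMRA-azide, 1 mM TCEP, 100 μM THPTA and 1 mM CuSO4. Samples were boiled, run on 4–20% SDS-PAGE, scanned at ex 532/em 600 nm, and silver-stained to check loading.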
# HEK293T = experiment: Binding affinity to proteome in HEK293T cells at 10 uM after 5 hrs; format: cell-based; details: Homo sapiens
# Summary of the method: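 Parental HEK293T cells were treated with clickable probe at various concentrations for 5 h. Cells were harvested and lysed in NP40 buffer, and protein was normalised to 1 mg/mL. Lysates were click-conjugated to TAMRA azide, resolved by SDS-PAGE and imaged for in-gel fluorescence.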
# [2] = molecular target: Replicase polyprotein 1ab (Severe acute respiratory syndrome coronavirus 2) (UniProt P0DTD1); experiment: Binding affinity to SARS-COV2 main protease at 30 uM preincubated with nirmatrelvir followed by compound addition measured over 6 hrs
# Summary of the method: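 Pulse-chase competition: recombinant Mpro was pretreated with 1.5 μM nirmatrelvir at 30 °C, then given 30 μM Alk-4i probe for various times. Click conjugation to TAMRA-azide was followed by SDS-PAGE and in-gel fluorescence (ex 532, em 600 nm). The nirmatrelvir dissociation half-life was derived from the labeling curve.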
# [3] = molecular target: Replicase polyprotein 1ab (Severe acute respiratory syndrome coronavirus 2) (UniProt P0DTD1); experiment: Binding affinity to recombinant hexa-His tagged SARS-COV2 main protease expressed in Escherichia coli incubated for 1 hr by SDS-PAGE gel electrophoresis method; summary of the method: as §1
# [4] = molecular target: Replicase polyprotein 1ab (Severe acute respiratory syndrome coronavirus 2) (UniProt P0DTD1); experiment: Binding affinity to recombinant hexa-His tagged SARS-COV2 main protease expressed in Escherichia coli at 10 uM pretreated with (1R,2S,5S)-3-((S)-3,3-dimethyl-2-(2,2,2-trifluoroacetamido)butanoyl)-6,6-dimethyl-N-((S)-5,5,5-trifluoro-1-((S)-2- oxopyrrolidin-3-yl)pent-3-yn-2-yl)-3-azabicyclo[3.1.0]hexane-2-carboxamide
# Summary of the method: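 Competition labeling: recombinant Mpro (1 μg) was […] competitor and clickable probe at the indicated concentrations, at 30 °C for 1 h. TAMRA-azide click reaction, SDS-PAGE and in-gel fluorescence imaging (ex 532/em 600 nm) followed.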
# [5] = molecular target: Replicase polyprotein 1ab (Severe acute respiratory syndrome coronavirus 2) (UniProt P0DTD1); experiment: (§2) Binding affinity to recombinant hexa-His tagged SARS-COV2 main protease expressed in Escherichia coli pretreated with nirmatrelvir followed by compound addition by SDS-PAGE gel electrophoresis method
# [6] = molecular target: Replicase polyprotein 1ab (Severe acute respiratory syndrome coronavirus 2) (UniProt P0DTD1); experiment: as §2, with “(1R,2S,5S)-3-((S)-3,3-dimethyl-2-(2,2,2-trifluoroacetamido)butanoyl)-6,6-dimethyl-N-((S)-1-((S)-2-oxopyrrolidin-3-yl)but-3-yn-2-yl)-3-azabicyclo[3.1.0]hexane-2-carboxamide” for “nirmatrelvir”
# [7] = molecular target: Replicase polyprotein 1ab (Severe acute respiratory syndrome coronavirus 2) (UniProt P0DTD1); experiment: Binding affinity to recombinant hexa-His tagged SARS-COV2 main protease expressed in HEK293T cells by in-gel fluorescence analysis; format: cell-based
# Summary of the method: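 HEK293T cells were transiently transfected with an Mpro plasmid. At 24 h post-transfection, they were treated with probe (from a 1000× DMSO stock) in fresh DMEM/10% FBS. Cells were washed, lysed in NP40 buffer and normalised to 1 mg/mL protein. Lysates were click-conjugated to TAMRA-azide, then analysed by SDS-PAGE and fluorescence imaging.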
# [8] = molecular target: Replicase polyprotein 1ab (Severe acute respiratory syndrome coronavirus 2) (UniProt P0DTD1); experiment: Inhibition of recombinant hexa-His tagged SARS-COV2 main protease expressed in Escherichia coli upto 30 uM using Dabcyl-KTSAVLQISGFRKM-E(Edans)-NH2 as substrate preincubated for 15 mins followed by substrate addition and measured after 1 hr by FRET assay; details: time 75.0 min
# Summary of the method: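 Fluorescence (ex 340/em 475 nm) was read every 38 s for 1 h. IC50 came from initial velocities, in duplicate.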
# [9] = molecular target: T1, Cathepsin K (Homo sapiens) (UniProt P43235); experiment: Inhibition of human cathepsin K upto 40 uM preincubated for 20 mins
# T1 sequence (whole entry): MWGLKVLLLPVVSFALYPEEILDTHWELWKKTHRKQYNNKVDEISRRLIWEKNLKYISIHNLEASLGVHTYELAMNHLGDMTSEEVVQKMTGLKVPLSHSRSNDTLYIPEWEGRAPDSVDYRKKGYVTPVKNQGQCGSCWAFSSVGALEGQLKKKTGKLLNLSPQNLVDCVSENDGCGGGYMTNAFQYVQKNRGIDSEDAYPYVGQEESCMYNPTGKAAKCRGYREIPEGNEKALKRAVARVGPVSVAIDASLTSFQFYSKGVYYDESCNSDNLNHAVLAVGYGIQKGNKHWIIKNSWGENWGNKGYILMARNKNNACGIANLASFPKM
# Summary of the method: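 Recombinant cathepsin K (0.042 nM) was preincubated with compound for 20 min in 50 mM NaOAc pH 5.5, 5 mM EDTA, 0.005% Triton X-100, 5 mM DTT and 1% DMSO. Z-FR-AMC was added at 5 μM. Fluorescence (ex 355/em 460 nm) was read at room temperature every 5 min for 2 h, and initial velocities came from the linear portion.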
# SARS-CoV-2 [10] = experiment: Antiviral activity against SARS-CoV-2 infected in HeLa cells expressing ACE2 at 3 uM pre-infected for 1 hr followed by compound addition and measured after 24 hrs by RT-qPCR analysis; format: functional, Severe acute respiratory syndrome coronavirus 2
# SARS-CoV-2 [11] = experiment: Antiviral activity against SARS-CoV-2 infected in HeLa cells expressing ACE2 pre-infected for 1 hr followed by compound addition and measured after 24 hrs; format: functional, organism-based; details: Severe acute respiratory syndrome coronavirus 2
# [12] = molecular target: Cathepsin B (Homo sapiens) (UniProt P07858); experiment: Inhibition of human cathepsin B upto 40 uM preincubated for 20 mins
# Summary of the method: (§3)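 Z-FR-AMC was added at 10 μM. Fluorescence (ex 355/em 460 nm) was read at room temperature every 5 min for 2 h, and initial velocities came from the linear portion.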
# [13] = molecular target: Procathepsin L (Homo sapiens) (UniProt P07711); experiment: Inhibition of human cathepsin L upto 40 uM preincubated for 20 mins; summary of the method: as §3
# Procathepsin L (Homo sapiens), sequence (P07711 114-333 limits assumed): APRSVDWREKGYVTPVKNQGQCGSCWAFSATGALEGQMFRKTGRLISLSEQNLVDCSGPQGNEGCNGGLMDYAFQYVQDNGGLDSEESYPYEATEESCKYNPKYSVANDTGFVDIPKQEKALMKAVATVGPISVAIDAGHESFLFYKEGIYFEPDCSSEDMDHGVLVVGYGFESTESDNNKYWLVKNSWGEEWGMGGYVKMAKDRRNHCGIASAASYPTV
# HeLa = experiment: Cytotoxicity against human HeLa cells expressing ACE2 upto 10 uM after 20 hrs by Cell Titer-Glo luminescent cell viability assay; format: toxicity, cell-based
compound,measurement,setting,value
C#CC[C@H](NC(=O)C(F)(F)F)C(=O)N1C[C@H]2[C@@H]([C@H]1C(=O)N[C@H](C#CC(F)(F)F)C[C@@H]1CCNC1=O)C2(C)C,Activity,[1],Active
same,Activity,HEK293T,Active
same,Activity,[2],Active
C#CC[C@H](NC(=O)C(F)(F)F)C(=O)N1C[C@H]2[C@@H]([C@H]1C(=O)N[C@H](C#C)C[C@@H]1CCNC1=O)C2(C)C,Activity,[3],Active
same,Activity,[4],inactive
same,Activity,[5],inactive
same,Activity,[6],inactive
same,Activity,[7],Dose-Dependent Effect
CC(C)C[C@H](NC(=O)OCc1ccccc1)C(=O)N[C@H](C#N)CCC(N)=O,inhibition,[8],inactive
C#C[C@H](C[C@@H]1CCNC1=O)NC(=O)[C@@H]1[C@@H]2[C@H](CN1C(=O)[C@@H](NC(=O)C(F)(F)F)C(C)(C)C)C2(C)C,inhibition,[9],inactive
same,Activity,SARS-CoV-2 [10],100%
same,Activity,SARS-CoV-2 [11],Dose-Dependent Effect
same,inhibition,[12],inactive
same,inhibition,[13],inactive
CC(C)(C)[C@H](NC(=O)C(F)(F)F)C(=O)N1C[C@H]2[C@@H]([C@H]1C(=O)N[C@H](C#CC(F)(F)F)C[C@@H]1CCNC1=O)C2(C)C,Activity,HeLa,Non-Toxic
same,Activity,SARS-CoV-2 [11],Dose-Dependent Effect
CC(C)C[C@H](NC(=O)OCc1ccccc1)C(=O)N[C@H](C=O)CCC(N)=O (Cbz-Leu-Gln-aldehyde),inhibition,[8],inactive
